# Screening data (PubChem BioAssay)
# Tn6 DDE FP = disrupts Tn6 cyclic peptide binding to fibrin D-Dimer-E complex | Fibrin DD(E) TRITC-Tn6 fluorescence polarization displacement | P02675 | hit rate 0.21% among 370,000 | inhibition, % at 8.3 µM;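 active means inhibition above a per-campaign cutoff: mean of compounds within control limits plus 3 SD, cut at about 15% in these data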;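 further: 0% = median of all compound wells on the plate and 100% = blocking peptide control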
# Target sequence (P02675 whole entry, looked up): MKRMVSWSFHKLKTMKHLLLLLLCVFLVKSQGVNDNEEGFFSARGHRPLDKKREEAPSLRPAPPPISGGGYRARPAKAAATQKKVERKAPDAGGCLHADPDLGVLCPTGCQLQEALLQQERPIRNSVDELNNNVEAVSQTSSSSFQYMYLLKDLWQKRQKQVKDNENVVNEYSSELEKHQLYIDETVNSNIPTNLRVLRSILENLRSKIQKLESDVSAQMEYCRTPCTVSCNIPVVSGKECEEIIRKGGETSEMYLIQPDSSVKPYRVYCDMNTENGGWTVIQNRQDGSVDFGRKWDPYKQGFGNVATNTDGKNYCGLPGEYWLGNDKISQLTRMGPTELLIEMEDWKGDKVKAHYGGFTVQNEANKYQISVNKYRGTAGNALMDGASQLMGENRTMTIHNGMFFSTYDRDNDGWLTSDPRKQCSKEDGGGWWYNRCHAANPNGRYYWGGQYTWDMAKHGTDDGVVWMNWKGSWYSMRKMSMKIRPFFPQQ
# MT1-MMP act inh = blocks activation of human MT1-MMP | hit rate 0.061% among 360,000 | HT1080 RFP-PRO-GFP cells, GFP/RFP ratio fluorescence, overnight; percent of plate control window, DMSO zero | AID 651647 | GFP/RFP ratio change, % at 20 µM;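 active means GFP/RFP ratio change of at least 30% with cell ATP level not reduced by more than half and red fluorescence within 50% of control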
#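 Assay system: RFP-PRO-GFP reporter HT1080 cells; read-out basis: GFP/RFP fluorescence ratio; benchmarks: DMSO wells and RFP-L50D-GFP cells; doses: 20 µM single dose, 1% DMSO; schedule: overnight cell settling, then overnight compound exposure, 37 °C, 5% CO2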
# ADAM17 inh = inhibitors of human ADAM17; hit rate 0.83% among 370,000; recombinant ADAM17, EDANS/DABCYL FRET peptide cleavage; inhibition, % at 6.95 µM;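 active means inhibition above the mean of compounds lying between control limits plus 3 SD, set per campaign, cut at about 8.5% in these data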;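 further: 0% = DMSO-only wells as the low control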
# ADAM10 inh = ADAM10 inhibition, QFRET primary screen | recombinant ADAM10, EDANS/DABCYL FRET peptide cleavage, 3 h | inhibition, % at 7 µM | hit rate 0.62% among 370,000;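 active means inhibition above a per-campaign cutoff equal to the mean of compounds falling between control-based bounds plus 3 SD, cut at about 20% in these data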;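 further: 0% = DMSO wells while the 100% control is not disclosed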
# Tn7 DDE FP = DD(E)-Tn7 binding inhibition, primary FP screen; P02675; FP displacement of FITC-Tn7 peptide from fibrin DD(E); 0% = median of compound wells per plate; inhibition, % at 8.3 µM; hit rate 0.13% among 370,000; AID 720508;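 active means inhibition above the mean of compounds falling within the control limits plus 3 SD of them, cut at about 14% in these data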;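 further: 0% = plate median of compound wells and 100% = 10 µM Aha-Tn7 peptide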
#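 Also added: labelled Tn7 tracer, 0.1 µM; Assay system: human fibrin DD(E) protein; Amount: 2 µM fibrin DD(E); Schedule: 10 min compound pre-incubation, 3 h probe incubation at room temperature; Repeats: one replicate per compound; Read-out basis: percent inhibition; Measured by: fluorescence polarization of the labelled Tn7 tracer.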
# * marks the source's active call; other numbers are inactive results; . = no result shown; + = active, no number. Shown are actives, neighbours in structure and some others; about 1.6% of the full set was active somewhere.
SMILES,Tn6 DDE FP,MT1-MMP act inh,ADAM17 inh,ADAM10 inh,Tn7 DDE FP
COc1cc(OC)c(OC)cc1/C=C1/Cc2ccccc2C1=O,1,-135,-4,1,0
CCC/C(O)=C1\C(=O)CCCC1=NCCc1ccc(OCC)c(OCC)c1,3,0,-4,2,6
C[C@H](CO)N1C[C@H](C)[C@@H](CN(C)C(=O)Nc2ccc(C(F)(F)F)cc2)Oc2ccc(NC(=O)Nc3ccc(C(F)(F)F)cc3)cc2C1=O,31*,20,13*,26*,0
C[C@H](CO)N1C[C@H](C)[C@H](CN(C)C(=O)Nc2cccc(F)c2)OCc2cnnn2CCCC1=O,-3,.,-4,-14,0
NC1(N2SC(S)=C3CCCC=C32)CCCCC1,1,.,-1,1,-5
CC(C)N(C[C@@H]1CSCCS(=O)(=O)N1)C1CCCCC1,-3,.,-2,1,5
Cc1cccc2sc(NC(=O)C3CCN(S(=O)(=O)c4cc([N+](=O)[O-])ccc4Cl)CC3)nc12,2,-7,6,20*,9
COc1cccc(OCC(C)CN2CCC(C(O)(c3ccccc3)c3ccccc3)CC2)c1 (configuration not stated),5,.,5,3,-1
O=C(Nc1cc(Sc2ccccn2)cc([N+](=O)[O-])c1)c1cccc(F)c1,-8,-12,11*,16,-5
O=C(NC1CCCCN(Cc2cccc(Cl)c2)C1=O)c1cccs1 (configuration not stated),-3,.,7,10,-3
O=C(NCC(c1ccccc1)c1ccccc1)[C@H](Cc1c[nH]c2ccccc12)NC1(C(=O)NC2CCCCC2)CCCCCC1,-5,.,-5,-8,-3
COc1ccc2c(c1)OC[C@H]1[C@H]2N2C(=O)c3ccc(C)cc3NC(=O)[C@@]2(C)[C@H]1c1ccccc1,0,-13,9.6*,16,2
COc1cc2c(C#N)c(N3CCN(c4ccccc4OC)CC3)nc(N)c2c(N)n1,-10,-5,-41,-149,3
CC12CCC(=O)C=C1CCC1C2CCC2(C)C(c3csc(N)n3)CCC12 (configuration not stated),0,6,1,24*,-2
CC(C)(C)OC(=O)NCCCCCNC(=O)c1nc[nH]c1C(=O)NCc1ccc(CNC(=O)OC(C)(C)C)cc1,2,19,12*,23*,-5
O=C(Nc1cc(Sc2nc3ccccc3s2)cc([N+](=O)[O-])c1)c1ccccc1,-14,1,5,8,6
O=C(Nc1ccccc1)N1c2ccccc2SC1c1ccco1 (configuration not stated),-4,.,0,2,2
COc1ccc(-c2nn3c(-c4ccco4)nnc3s2)cc1OC,11,5,-1,-1,-8
COC(CNC(=O)c1cccnc1)OC,-4,-2,0,3,-2
CCOc1ccc(NCc2nc3ccccc3n2CCOc2ccccc2)cc1,-1,3,7,30*,-4
N#CC1(Nc2ccc(-c3ccc(NC4(C#N)CCCC4)cc3)cc2)CCCC1,-4,4,19*,22*,-10
C#CCN(C[C@@H]1[C@@H](OC(=O)Nc2cccs2)[C@@H](OC(=O)Nc2cccs2)Cn2c(=O)ccc(=O)n21)S(=O)(=O)c1ccc(C)cc1,2,-16,10*,18,2
COc1ccc2c(c1O)Cc1ccccc1C2=O,.,35*,.,.,.
CCOC(=O)[C@]12CCCCC/C=C\1N(CCc1ccc(Cl)cc1)C(=O)[C@H]2CC(=O)NCC1CCCCC1,-1,.,6,12,-8
COc1ccc(NC(=O)CN2CCN(c3nc(-c4cccc(OC)c4)cs3)CC2)cc1,-7,-1,9,20*,-6
SMILES,Tn6 DDE FP,MT1-MMP act inh,ADAM17 inh,ADAM10 inh,Tn7 DDE FP
Cc1cccc(Nc2nc(N)c([N+](=O)[O-])c(N3CC(C)OC(C)C3)n2)c1 (configuration not stated),-11,0,-1,-1,-3
O=C(N[C@H](Cc1ccccc1)C(=O)NCc1ccc(OC(F)(F)F)cc1)[C@H]1O[C@@H](n2ccc(=O)[nH]c2=O)[C@H](O)[C@@H]1O,7,.,-3,-5,0
CC(OC(=O)c1ccc(NS(=O)(=O)c2ccc3[nH]c(=O)[nH]c3c2)cc1)C(=O)Nc1ccc(Cl)cc1 (configuration not stated),-12,4,4,11,-1
CC(C)=CCC/C(C)=C/CNCC(=O)N1c2ccccc2[C@]2(C)C[C@@H]3C(=O)N(C/C=C(\C)CCC=C(C)C)CC(=O)N3[C@H]12,7,.,-3,-5,1
COC(=O)[C@H](CC(C)C)N(CCc1cn(Cc2ccc(C)cc2)nn1)S(=O)(=O)c1ccccc1Br,5,.,6,12,0
CCCCn1c(SC(C)C(=O)c2ccc(OC)cc2)nc2cc(S(N)(=O)=O)ccc21 (configuration not stated),-2,-4,20*,26*,-8
C[C@H]1CN([C@@H](C)CO)C(=O)c2cccc(NC(=O)Nc3ccc(C(F)(F)F)cc3)c2O[C@@H]1CN(C)C(=O)Nc1ccc(F)cc1,-2,7,6,23*,-3
CC(=O)c1cccc(NC(=O)C2C(c3ccccc3)C2(Cl)Cl)c1 (configuration not stated),-4,-6,2,-2,1
Cn1c(=O)c(NCCc2ccccc2)c2c3c(cccc31)C(=O)c1ccccc1-2,+,-67,-2,6,-1
CCCCc1c(-c2ccccc2OC)ncn1Cc1cccc(F)c1,-4,.,-1,4,-2
CCOC(=O)c1c(C)[nH]c(N=Nc2ccc(C)cc2)c1C,-6,6,15*,10,-10
CC1(C)CC(=O)C=C(C2CC2)C1=O,-3,.,0,1,-7
Oc1ccc(Cl)cc1Cc1cc(Cl)ccc1O,6,26,8,26*,8
O=C(Nc1ccc(S(=O)(=O)N2CCOCC2)cc1)c1cc(-c2cc(Cl)ccc2O)n[nH]1,-34,-2,5,27*,0
Cn1c(=O)cc(OCCCC(=O)Nc2cc(C(F)(F)F)ccn2)c2ccccc21,4,.,0,-2,1
CCOC(=O)Nc1ccc(NCc2ccc(F)cc2)nc1N,13,-10,-109,-306,23*
S=C(Nc1ccc(Oc2ccccc2)cc1)NC1CCCCCC1,-9,-2,9.5*,0,2
COc1ccccc1CNC(=O)c1cc(-c2ccccc2)nn1CC1CC(c2cccc([N+](=O)[O-])c2)=NO1 (configuration not stated),0,1,3,20*,3
O=C(N/N=C/c1ccc(O)cc1)c1ccncc1,0,-3,0,0,4
O=C(C1=C[C@@H](c2ccc(C(F)(F)F)cc2)C[C@@H](OCc2ccc(CO)cc2)O1)N1CCN(Cc2ccc3c(c2)OCO3)CC1,-4,0,8,28*,1
O=C(NCc1ccc(F)c(F)c1)C1CCC(CNS(=O)(=O)c2cccc3cccnc23)CC1 (configuration not stated),1,.,-1,-5,3
COc1ccc(O)c(/C=N/Nc2nc(Nc3ccccc3)nc(-n3nc(C)cc3C)n2)c1,-18,-29,11*,14,-4
COc1ccc(NC(=O)Nc2ccc3c(c2)C(=O)N([C@H](C)CO)C[C@H](C)[C@@H](CN(C)Cc2ccc(Cl)c(Cl)c2)OCCCC[C@@H](C)O3)cc1,-13,2,5,21*,2
O=C1NC(=S)S/C1=C\c1cc(Cl)cc(Cl)c1O,25*,15,-1,-12,-12
